Source: publication PMC5749250 (Cell chemical biology, 2017)

Legend:
[1] = target: USP7 catalytic domain (amino acids 208–560) (Homo sapiens, UniProt Q93009); experiment: Ub-AMC assay, USP7 catalytic domain; type: biochemical; details: for inhibition of USP7: catalytic domain, Ub-AMC, concentrations up to 100 μM
Outline: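 Human USP7 catalytic domain (residues 208–560) was expressed in E. coli BL21(DE3), purified on Ni-NTA, thrombin-treated, gel-filtered and used at 250 nM. 2 uM Ub-AMC was then added. Fluorescence (ex 345/em 445 nm) was read every minute for 30 min. IC50 came from initial rates plotted against concentration.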

[2] = Solubility in aqueous buffer; type: physicochemical
MCF7 cells = experiment: HDM2, p53 and p21 protein levels in MCF7 cells; type: cell-based; details: 16 hours
Outline: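 MCF7 cells grown in RPMI with 10% heat-inactivated FBS and penicillin/streptomycin at 37 °C, 5% CO2. Treated with test compound or DMSO for 16 h. Where used, cycloheximide (50 ug/ml) was added at 14 h. Cells were washed in PBS and lysed in modified RIPA buffer with phosphatase and protease inhibitors. Protein was quantified by BCA, then immunoblotted for mdm2, p53, p21, GAPDH and USP7.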

panel of purified DUBs = experiment: Selectivity profiling; type: biochemical
full-length USP7Q351S = full-length USP7Q351S (Homo sapiens, UniProt Q93009, Q351S); experiment: Ub-AMC assay, full-length USP7Q351S; type: biochemical; details: dose-response, amino acids 1–1102
Outline: (§1)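 Full-length USP7 (1–1102), wild type or Q351 mutant, was expressed in E. coli BL21(DE3), purified by Ni-NTA and Superdex 200 and used at 50 nM. 2 uM Ub-AMC was added and fluorescence (345/445 nm) read each minute over 30 min. Initial rates against concentration gave IC50.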

native USP7 = native USP7 (Homo sapiens, UniProt Q93009); experiment: Competitive activity based protein profiling with HA-Ub-Vs in HEK293T lysates; type: binding
[3] = Mouse liver microsome stability; type: in vitro ADME; details: liver microsomes
[4] = target: full-length USP7 (amino acids 1–1102) (Homo sapiens, UniProt Q93009); experiment: Ub-AMC assay, full-length USP7; type: biochemical; details: XL188 vs 1
Outline: as §1

MM.1S cells = experiment: HDM2, p53 and p21 protein levels in MM.1S cells; type: cell-based; details: 6 hours
Outline: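 MM.1S cells were cultured in RPMI with 10% heat-inactivated FBS and penicillin/streptomycin (37 °C, 5% CO2). They were exposed to test compound or DMSO for 6 h, with or without 50 ug/ml cycloheximide added at 4 h. After a PBS wash, cells were lysed in modified RIPA containing phosphatase and protease inhibitors. Lysates were BCA-normalised and immunoblotted for mdm2, p53, p21, GAPDH and USP7.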

USP7 = details: read-out: IC50, USP7; ref Altun et al., 2011; Ritorto et al., 2014; cited from earlier work
USP10 = details: ref Altun et al., 2011; Ritorto et al., 2014; cited from earlier work
USP47 = details: ref Altun et al., 2011; Ritorto et al., 2014; cited from earlier work

Sequence of USP7 catalytic domain (amino acids 208–560) (Q93009 208-560): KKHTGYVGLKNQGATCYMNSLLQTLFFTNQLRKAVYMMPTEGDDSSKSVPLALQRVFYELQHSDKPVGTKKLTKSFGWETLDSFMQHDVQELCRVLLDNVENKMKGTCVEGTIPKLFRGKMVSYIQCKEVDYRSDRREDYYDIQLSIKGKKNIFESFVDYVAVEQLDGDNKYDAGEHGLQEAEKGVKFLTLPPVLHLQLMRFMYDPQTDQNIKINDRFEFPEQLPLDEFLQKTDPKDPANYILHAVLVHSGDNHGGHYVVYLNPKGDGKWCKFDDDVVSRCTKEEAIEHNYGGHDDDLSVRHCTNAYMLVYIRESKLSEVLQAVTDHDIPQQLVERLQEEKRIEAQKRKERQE
Sequence of full-length USP7Q351S (Q93009 whole entry Q351S, the tested form may be a part): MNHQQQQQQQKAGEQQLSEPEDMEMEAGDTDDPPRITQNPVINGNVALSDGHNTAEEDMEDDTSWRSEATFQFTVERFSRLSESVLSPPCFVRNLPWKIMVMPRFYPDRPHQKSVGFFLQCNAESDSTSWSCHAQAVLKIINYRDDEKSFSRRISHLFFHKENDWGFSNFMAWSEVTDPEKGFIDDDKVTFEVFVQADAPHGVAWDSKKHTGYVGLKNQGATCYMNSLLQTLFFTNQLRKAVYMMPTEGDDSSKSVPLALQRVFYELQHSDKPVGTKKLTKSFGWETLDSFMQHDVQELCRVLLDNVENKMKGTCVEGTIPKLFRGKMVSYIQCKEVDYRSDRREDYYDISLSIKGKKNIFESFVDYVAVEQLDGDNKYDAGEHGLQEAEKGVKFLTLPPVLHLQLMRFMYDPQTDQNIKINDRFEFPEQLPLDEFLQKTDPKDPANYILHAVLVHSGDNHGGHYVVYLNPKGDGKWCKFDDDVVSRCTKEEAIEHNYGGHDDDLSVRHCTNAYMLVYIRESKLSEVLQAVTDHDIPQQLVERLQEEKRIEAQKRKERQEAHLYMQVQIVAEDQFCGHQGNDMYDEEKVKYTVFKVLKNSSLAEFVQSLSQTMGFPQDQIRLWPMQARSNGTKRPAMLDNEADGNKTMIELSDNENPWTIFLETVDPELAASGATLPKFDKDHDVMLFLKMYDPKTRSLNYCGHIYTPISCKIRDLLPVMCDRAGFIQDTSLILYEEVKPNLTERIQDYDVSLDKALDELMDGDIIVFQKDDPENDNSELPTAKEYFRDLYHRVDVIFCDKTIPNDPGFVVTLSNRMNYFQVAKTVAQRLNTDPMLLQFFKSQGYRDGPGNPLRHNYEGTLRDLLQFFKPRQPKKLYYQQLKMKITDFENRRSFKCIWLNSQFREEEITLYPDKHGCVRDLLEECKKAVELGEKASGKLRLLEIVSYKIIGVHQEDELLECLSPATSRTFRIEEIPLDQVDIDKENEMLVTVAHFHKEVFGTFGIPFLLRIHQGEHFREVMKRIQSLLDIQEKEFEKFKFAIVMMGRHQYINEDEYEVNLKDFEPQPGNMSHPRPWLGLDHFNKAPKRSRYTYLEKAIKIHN
Sequence of full-length USP7 (amino acids 1–1102) (Q93009 whole entry, the tested form may be a part): as the sequence (Q93009 whole entry Q351S, the tested form may be a part) above, with S351Q counted along it
Sequence of native USP7 (Q93009 whole entry): as the sequence (Q93009 whole entry Q351S, the tested form may be a part) above, with S351Q counted along it

## C[C@H](CC(=O)N1CCC(O)(Cn2cnc3cc(Cl)ccc3c2=O)CC1)c1ccccc1 [Compound 9, (R)-7-chloro-3-((4-hydroxy-1-(3-phenylbutanoyl)piperidin-4-yl)methyl)quinazolin-4(3H)-one]
[1]; (R)- vs (S)-stereoisomer
  fold more potent than the (S)-stereoisomer (10): approximately 100 fold
[2]
  solubility in aqueous buffer: poor

## O=c1c2ccc(Cl)cc2ncn1CC1(O)CCN(CCCc2ccccc2)CC1 [Compound 4, 7-chloro-3-((4-hydroxy-1-(3-phenylpropyl)piperidin-4-yl)methyl)quinazolin-4(3H)-one]
[1]
  inhibition of USP7: abrogated USP7 activity

## C[C@@H](CC(=O)N1CCC(O)(Cn2cnc3cc(NC(=O)CCN4CCN(C)CC4)ccc3c2=O)CC1)c1ccccc1 [XL203C, (S)-N-(3-((4-hydroxy-1-(3-phenylbutanoyl)piperidin-4-yl)methyl)-4-oxo-3,4-dihydroquinazolin-7-yl)-3-(4-methylpiperazin-1-yl)propanamide]
MCF7 cells
  levels of p53 and p21: no observable change
Panel of purified DUBs; Figure S1G, Table S1, concentration not given
  inhibition of other DUBs: no significant inhibition

## N#CC1(Cn2cnc3cc(Cl)ccc3c2=O)CCN(C(=O)CCc2ccccc2)CC1 [Compound 3, 4-((7-chloro-4-oxoquinazolin-3(4H)-yl)methyl)-1-(3-phenylpropanoyl)piperidine-4-carbonitrile]
[1]
  inhibition of USP7: little inhibition

## O=C(Cc1ccccc1)N1CCC(O)(Cn2cnc3cc(Cl)ccc3c2=O)CC1 [Compound 7, 7-chloro-3-((4-hydroxy-1-(2-phenylacetyl)piperidin-4-yl)methyl)quinazolin-4(3H)-one]
[1]
  IC50: > 100 µM

## O=C(CCc1ccccc1)N1CCC(O)(Cn2cnc3cc(Cl)ccc3c2=O)C1 (stereo not drawn) [Compound 5, 7-chloro-3-((3-hydroxy-1-(3-phenylpropanoyl)pyrrolidin-3-yl)methyl)quinazolin-4(3H)-one]
[1]
  inhibition of USP7: abrogated USP7 activity

## C[C@H](CC(=O)N1CCC(O)(Cn2cnc3cc(NC(=O)CCN4CCN(C)CC4)ccc3c2=O)CC1)c1ccccc1 [XL188, (R)-N-(3-((4-hydroxy-1-(3-phenylbutanoyl)piperidin-4-yl)methyl)-4-oxo-3,4-dihydroquinazolin-7-yl)-3-(4-methylpiperazin-1-yl)propanamide]
full-length USP7Q351S
  inhibition of full-length USP7Q351S: resistant
Native USP7
  IC50: ~0.9 µM
[1]
  IC50: 0.193 µM
MCF7 cells
  levels of p53 and p21: increased
MCF7 cells; cycloheximide for the last 2 hours
  HDM2 level: Degradation of HDM2
[3]
  half-life: 31 min
[4]
  fold improvement in biochemical inhibition of USP7 compared to 1: 100 fold
MM.1S cells
  HDM2 level: loss of HDM2
  levels of p21 and p53: increase
Panel of purified DUBs; 10 μM compound, Ub-Rho as substrate
  inhibition of DUBs other than USP7, panel of 41 purified DUBs: little to no inhibition

## CC(CC(=O)N1CCC(O)(Cn2cnc3cc(Cl)ccc3c2=O)CC1)c1ccccc1 (stereo not drawn) [Compound 8, 7-chloro-3-((4-hydroxy-1-(3-phenylbutanoyl)piperidin-4-yl)methyl)quinazolin-4(3H)-one]
[1]; relative to 1
  fold improvement of biochemical potency: approximately 10 fold

## CC(=O)N1CCC(O)(Cn2cnc3cc(Cl)ccc3c2=O)CC1 [Compound 6, 3-((1-acetyl-4-hydroxypiperidin-4-yl)methyl)-7-chloroquinazolin-4(3H)-one]
[1]
  IC50: > 100 µM

## O=C(CCc1ccccc1)N1CCC(Cn2cnc3cc(Cl)ccc3c2=O)CC1 [Compound 2, 7-chloro-3-((1-(3-phenylpropanoyl)piperidin-4-yl)methyl)quinazolin-4(3H)-one]
[1]
  inhibition of USP7: little inhibition

## CC(=O)c1cc([N+](=O)[O-])c(Sc2ccc(F)cc2F)s1 [Compound P22077]
USP7
  IC50: […]
USP10
  inhibition of USP10 compared with USP7: equipotent
USP47
  inhibition of USP47 compared with USP7: equipotent
